Measured values as given in ChEMBL document CHEMBL1152570, “Discovery of a series of acrylic acids and their derivatives as chemical leads for selective EP3 receptor antagonists” (Bioorg Med Chem, 2009).

How the values were obtained:
[1] = molecular target: T1, Prostaglandin E2 receptor EP1 subtype (Mus musculus, UniProt P35375); test: Displacement of [3H]PGE2 from mouse EP1 receptor expressed in CHO cells by liquid scintillation counting; type: cell-based
T1 sequence (P35375 whole entry): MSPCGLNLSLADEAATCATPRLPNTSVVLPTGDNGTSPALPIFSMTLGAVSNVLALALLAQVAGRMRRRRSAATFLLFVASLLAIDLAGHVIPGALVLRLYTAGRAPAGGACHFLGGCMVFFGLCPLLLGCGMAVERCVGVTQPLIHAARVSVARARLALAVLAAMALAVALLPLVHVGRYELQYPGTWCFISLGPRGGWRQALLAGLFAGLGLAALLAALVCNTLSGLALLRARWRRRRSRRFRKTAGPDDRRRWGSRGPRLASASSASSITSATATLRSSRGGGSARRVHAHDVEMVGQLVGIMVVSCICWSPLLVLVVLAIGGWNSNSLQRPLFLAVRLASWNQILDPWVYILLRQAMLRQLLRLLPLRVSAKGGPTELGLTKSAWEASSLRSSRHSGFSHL
Outline: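 Membranes from CHO cells stably expressing mEP1, incubated with 2.5 nM [3H]PGE2 and varied test compound concentrations. Buffer: 10 mM KH2PO4-KOH, 1 mM EDTA, 10 mM MgCl2, 0.1 mM NaCl, pH 6.0. Run at 25 °C for 20 min. Filtered on GF/B and washed ice-cold before scintillation counting. Nonspecific binding measured with excess cold PGE2. IC50 from regression; Ki via the Cheng–Prusoff form.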

[2] = molecular target: Prostaglandin E2 receptor EP2 subtype (Mus musculus, UniProt Q62053); test: Displacement of [3H]PGE2 from mouse EP2 receptor expressed in CHO cells by liquid scintillation counting; type: cell-based
Outline: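 Membranes from CHO cells stably expressing the receptor, incubated with 2.5 nM [3H]PGE2 plus test compound over a concentration range. Buffer: 10 mM KH2PO4-KOH, 1 mM EDTA, 10 mM MgCl2, 0.1 mM NaCl, pH 6.0. Run at 25 °C for 60 min. Stopped by GF/B filtration with ice-cold buffer wash, then scintillation counted. Excess unlabeled PGE2 defined nonspecific binding. IC50 taken from the regression curve; Ki = IC50/(1+[L]/Kd).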

[3] = molecular target: T2, Prostaglandin E2 receptor EP3 subtype (Mus musculus, UniProt P30557); test: Displacement of [3H]PGE2 from mouse EP3 receptor expressed in CHO cells by liquid scintillation counting; type: cell-based
T2 sequence (P30557 whole entry): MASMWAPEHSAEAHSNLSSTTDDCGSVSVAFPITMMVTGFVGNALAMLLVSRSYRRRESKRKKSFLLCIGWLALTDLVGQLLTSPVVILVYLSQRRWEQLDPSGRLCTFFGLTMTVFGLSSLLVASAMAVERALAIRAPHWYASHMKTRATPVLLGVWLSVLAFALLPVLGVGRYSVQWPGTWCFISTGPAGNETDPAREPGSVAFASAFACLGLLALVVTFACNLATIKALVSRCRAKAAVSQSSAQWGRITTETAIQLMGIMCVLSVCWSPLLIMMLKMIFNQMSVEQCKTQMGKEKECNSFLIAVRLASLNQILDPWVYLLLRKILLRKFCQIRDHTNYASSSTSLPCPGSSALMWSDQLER
Outline: (§1)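 Mouse EP3α and EP4 CHO membrane binding: 2.5 nM [3H]PGE2 with graded test compound in pH 6.0 KH2PO4-KOH buffer (1 mM EDTA, 10 mM MgCl2, 0.1 mM NaCl), 60 min at 25 °C. Bound ligand collected on GF/B filters, washed with cold buffer, counted by liquid scintillation. Excess unlabeled PGE2 gave nonspecific binding. Ki derived from regression IC50, [L] and Kd.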

[4] = molecular target: Prostaglandin E2 receptor EP4 subtype (Mus musculus, UniProt P32240); test: Displacement of [3H]PGE2 from mouse EP4 receptor expressed in CHO cells by liquid scintillation counting; type: cell-based; outline: as §1
[5] = molecular target: T2, Prostaglandin E2 receptor EP3 subtype; test: Antagonist activity at mouse EP3alpha receptor expressed in CHo cells assessed as inhibition of PGE2-stimulated intracellular calcium concentration; type: functional, cell-based
Outline: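 CHO cells expressing mEP3α were plated at 1×10^4 cells/well and grown 2 days in 10% FBS/αMEM at 37 °C, 5% CO2. Cells were loaded 1 h with 5 µM Fura-2/AM, 20 µM indomethacin and 2.5 mM probenecid. Assay buffer was HBSS with 0.1% BSA, 2 µM indomethacin, 2.5 mM probenecid and 10 mM HEPES, with 1 h dark equilibration at room temperature. Test compound was added with 10 nM PGE2; fluorescence read at 340/380 nm excitation, 500 nm emission. IC50 from percent inhibition of the PGE2 Ca2+ peak.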

Liver microsomes [6] = test: Metabolic stability in human liver microsomes; type: ADME, Microsome
Outline: (§2)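 Human or rat liver microsomes incubated with compound for 15 min at 37 °C; result expressed as percent of intact compound remaining.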

Liver microsomes [7] = test: Metabolic stability in rat liver microsomes; type: ADME, Microsome; outline: as §2
[8] = Cmax in rat at 10 mg/kg, po; type: ADME, organism-based; parameters: dose 10 mg/kg, route oral; conditions: in vivo
Outline: (§3)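 Rats dosed orally at 10 mg/kg; compound given as the sodium salt where specified.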

[9] = AUC (0 to 4 hrs) in rat at 10 mg/kg, po; type: ADME, organism-based; parameters: time < 4 hr, dose 10 mg/kg, route oral; conditions: plasma; outline: as §3
[10] = Half life in rat at 10 mg/kg, iv and 10 mg/kg, po; type: ADME, organism-based; conditions: in vivo
Outline: (§4)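 Rats dosed at 10 mg/kg iv and 10 mg/kg po, compound given as the sodium salt.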

[11] = Total clearance in rat at 10 mg/kg, iv and 10 mg/kg, po; type: ADME, organism-based; conditions: in vivo; outline: as §4
[12] = Volume of distribution at steady state in rat at 10 mg/kg, iv and 10 mg/kg, po; type: ADME, organism-based; conditions: in vivo, read-out: Vdss; outline: as §4
[13] = Oral bioavailability in rat at 10 mg/kg; type: ADME, organism-based; conditions: in vivo; outline: as §3
Cytochrome P450 1A2 = molecular target: T3, Cytochrome P450 1A2 (Homo sapiens, UniProt P05177); test: Inhibition of CYP1A2; type: ADME
T3 sequence (P05177 whole entry): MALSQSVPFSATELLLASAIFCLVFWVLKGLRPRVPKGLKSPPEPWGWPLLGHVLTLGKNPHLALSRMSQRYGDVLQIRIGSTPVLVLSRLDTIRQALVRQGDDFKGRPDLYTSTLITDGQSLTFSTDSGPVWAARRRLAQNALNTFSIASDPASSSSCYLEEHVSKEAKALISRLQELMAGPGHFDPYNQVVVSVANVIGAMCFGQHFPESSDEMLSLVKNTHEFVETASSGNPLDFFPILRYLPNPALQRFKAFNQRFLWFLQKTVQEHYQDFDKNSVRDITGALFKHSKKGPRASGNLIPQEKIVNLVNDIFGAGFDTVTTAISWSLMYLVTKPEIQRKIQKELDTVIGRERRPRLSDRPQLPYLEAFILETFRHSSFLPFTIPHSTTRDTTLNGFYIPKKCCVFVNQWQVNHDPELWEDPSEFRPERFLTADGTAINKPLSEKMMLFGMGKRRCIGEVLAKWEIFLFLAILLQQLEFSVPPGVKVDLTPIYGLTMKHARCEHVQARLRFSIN

Cytochrome P450 2C9 = Cytochrome P450 2C9 (Homo sapiens, UniProt P11712); test: Inhibition of CYP2C9; type: ADME
Cytochrome P450 2C19 = Cytochrome P450 2C19 (Homo sapiens, UniProt P33261); test: Inhibition of CYP2C19; type: ADME
Cytochrome P450 2D6 = Cytochrome P450 2D6 (Homo sapiens, UniProt P10635); test: Inhibition of CYP2D6; type: ADME
Cytochrome P450 3A4 = Cytochrome P450 3A4 (Homo sapiens, UniProt P08684); test: Inhibition of CYP3A4; type: ADME
Cytochrome P450 3A4, sequence (P08684 whole entry): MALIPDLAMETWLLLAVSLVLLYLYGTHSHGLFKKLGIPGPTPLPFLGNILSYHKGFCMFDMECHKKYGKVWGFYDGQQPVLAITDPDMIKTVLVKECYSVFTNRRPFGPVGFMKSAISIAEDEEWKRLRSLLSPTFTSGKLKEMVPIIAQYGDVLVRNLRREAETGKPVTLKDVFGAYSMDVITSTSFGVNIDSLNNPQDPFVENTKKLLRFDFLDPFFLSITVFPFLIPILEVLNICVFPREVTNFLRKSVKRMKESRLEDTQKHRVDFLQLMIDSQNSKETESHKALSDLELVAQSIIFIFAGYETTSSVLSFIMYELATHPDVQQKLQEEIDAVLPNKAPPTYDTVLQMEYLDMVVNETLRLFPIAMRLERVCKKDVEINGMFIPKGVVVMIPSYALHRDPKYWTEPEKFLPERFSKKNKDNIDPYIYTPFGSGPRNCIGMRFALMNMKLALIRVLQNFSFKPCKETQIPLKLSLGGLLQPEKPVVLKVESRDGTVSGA

Prostaglandin E2 receptor EP2 subtype, sequence (Q62053 whole entry): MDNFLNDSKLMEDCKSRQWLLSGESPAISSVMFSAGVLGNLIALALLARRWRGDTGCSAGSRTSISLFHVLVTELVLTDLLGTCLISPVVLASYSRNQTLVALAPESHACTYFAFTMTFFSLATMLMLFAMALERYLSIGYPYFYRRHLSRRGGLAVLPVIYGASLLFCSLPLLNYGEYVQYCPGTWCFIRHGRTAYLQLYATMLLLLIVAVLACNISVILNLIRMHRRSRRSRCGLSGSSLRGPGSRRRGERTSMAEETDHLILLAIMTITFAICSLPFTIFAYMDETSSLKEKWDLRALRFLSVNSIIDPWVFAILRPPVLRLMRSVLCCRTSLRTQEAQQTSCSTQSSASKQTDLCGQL
Cytochrome P450 2C19, sequence (P33261 whole entry): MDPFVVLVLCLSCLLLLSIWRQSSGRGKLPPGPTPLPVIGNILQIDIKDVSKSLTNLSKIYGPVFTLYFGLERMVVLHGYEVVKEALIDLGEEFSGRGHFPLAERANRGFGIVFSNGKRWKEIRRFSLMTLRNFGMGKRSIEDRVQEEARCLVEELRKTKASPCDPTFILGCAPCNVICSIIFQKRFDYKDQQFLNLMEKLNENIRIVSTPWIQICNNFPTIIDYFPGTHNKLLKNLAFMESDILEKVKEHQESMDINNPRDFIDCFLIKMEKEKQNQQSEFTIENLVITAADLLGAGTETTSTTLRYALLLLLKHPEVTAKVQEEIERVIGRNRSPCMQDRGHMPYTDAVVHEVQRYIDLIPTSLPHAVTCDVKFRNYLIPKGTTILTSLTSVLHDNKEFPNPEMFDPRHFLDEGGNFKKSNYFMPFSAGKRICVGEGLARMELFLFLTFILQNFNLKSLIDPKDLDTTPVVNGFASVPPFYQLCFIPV
Cytochrome P450 2C9, sequence (P11712 whole entry): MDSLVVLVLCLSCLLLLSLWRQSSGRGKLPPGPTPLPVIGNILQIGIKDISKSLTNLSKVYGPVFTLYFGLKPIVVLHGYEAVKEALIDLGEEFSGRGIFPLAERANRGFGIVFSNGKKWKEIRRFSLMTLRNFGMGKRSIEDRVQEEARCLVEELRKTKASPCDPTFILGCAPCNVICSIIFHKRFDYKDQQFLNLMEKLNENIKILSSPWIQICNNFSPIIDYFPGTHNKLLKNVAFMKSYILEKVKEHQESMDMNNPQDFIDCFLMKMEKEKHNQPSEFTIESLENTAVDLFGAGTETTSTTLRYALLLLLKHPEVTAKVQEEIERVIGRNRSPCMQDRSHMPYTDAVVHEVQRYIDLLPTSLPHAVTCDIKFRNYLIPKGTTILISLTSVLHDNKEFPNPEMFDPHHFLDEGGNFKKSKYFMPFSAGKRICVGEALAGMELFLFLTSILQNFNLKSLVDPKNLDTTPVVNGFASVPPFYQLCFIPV
Prostaglandin E2 receptor EP4 subtype, sequence (P32240 whole entry): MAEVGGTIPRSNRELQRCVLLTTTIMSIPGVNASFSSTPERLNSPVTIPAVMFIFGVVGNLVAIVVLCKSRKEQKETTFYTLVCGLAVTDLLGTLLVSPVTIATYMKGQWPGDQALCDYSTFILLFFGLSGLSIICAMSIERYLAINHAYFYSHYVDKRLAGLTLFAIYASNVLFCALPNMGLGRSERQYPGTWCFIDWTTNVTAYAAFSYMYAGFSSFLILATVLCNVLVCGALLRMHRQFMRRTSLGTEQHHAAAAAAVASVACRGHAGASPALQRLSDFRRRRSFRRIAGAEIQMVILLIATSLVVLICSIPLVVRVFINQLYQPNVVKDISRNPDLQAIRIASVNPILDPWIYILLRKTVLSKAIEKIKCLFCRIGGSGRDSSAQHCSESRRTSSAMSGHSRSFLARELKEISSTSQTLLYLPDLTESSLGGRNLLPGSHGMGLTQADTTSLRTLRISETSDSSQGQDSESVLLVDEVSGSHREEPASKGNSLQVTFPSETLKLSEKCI
Cytochrome P450 2D6, sequence (P10635 whole entry): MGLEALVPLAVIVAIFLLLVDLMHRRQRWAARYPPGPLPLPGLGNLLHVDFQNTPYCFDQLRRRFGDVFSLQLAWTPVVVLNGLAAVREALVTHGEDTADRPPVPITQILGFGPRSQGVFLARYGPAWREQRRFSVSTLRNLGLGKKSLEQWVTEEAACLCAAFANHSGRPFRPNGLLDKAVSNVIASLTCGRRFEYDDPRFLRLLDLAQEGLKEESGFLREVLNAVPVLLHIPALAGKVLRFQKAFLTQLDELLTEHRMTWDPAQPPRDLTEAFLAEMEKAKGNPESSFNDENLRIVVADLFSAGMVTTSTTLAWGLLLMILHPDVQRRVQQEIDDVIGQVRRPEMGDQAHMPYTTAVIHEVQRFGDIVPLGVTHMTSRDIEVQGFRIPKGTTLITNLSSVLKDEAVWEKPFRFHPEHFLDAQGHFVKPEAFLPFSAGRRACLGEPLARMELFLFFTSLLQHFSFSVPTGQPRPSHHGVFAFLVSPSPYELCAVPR

| Ki [1] [nM] | Ki [2] [nM] | Ki [3] [nM] | Ki [4] [nM] | IC50 [5] [nM] | Compound | also measured |
| --- | --- | --- | --- | --- | --- | --- |
| > 10000 | 9200 | 130 | 2600 | 140 | O=C(O)/C=C/c1ccc(COc2ccccc2)cc1OCCc1ccc2ccccc2c1 |  |
| > 10000 | 6800 | > 10000 | 920 | > 10000 | COc1ccc(/C=C/C(=O)O)c(OCCC2(C)CCc3c(C)c(O)c(C)c(C)c3O2)c1 (configuration not stated) |  |
|  |  |  |  |  | O=C([O-])CCc1ccc(Cn2cccn2)cc1OCCc1ccc2ccccc2c1.[Na+] | Stability (Liver microsomes [6]): 100%; Stability (Liver microsomes [7]): 73%; Cmax [8]: 8320 ng/mL; AUC(0-t) at 4 h [9]: 22900 ng·h/mL; half-life [10]: 2.93 h; clearance [11]: 2.77 mL/min/kg; Vd [12]: 0.538 L/kg; bioavailability [13]: 53% |
| > 10000 | > 10000 | 63 | > 10000 | 600 | Cc1c(C)c2c(c(C)c1O)CCC(C)(CCOc1cc(Cn3ccnc3)ccc1/C=C/C(=O)O)O2 (configuration not stated) |  |
| > 10000 | 1200 | 530 | 2600 | 4800 | Cc1c(C)c2c(c(C)c1O)CCC(C)(CCOc1ccccc1/C=C/C(=O)O)O2 (configuration not stated) |  |
| > 10000 | > 10000 | 44 | 4300 | 330 | O=C(O)/C=C/c1ccc(Cn2ccnc2)cc1OCCc1cc2ccccc2o1 |  |
| > 10000 | 2100 | 150 | 2200 | 150 | O=C(O)/C=C/c1ccc(Cc2cccs2)cc1OCCc1ccc2ccccc2c1 |  |
| > 10000 | 5700 | 940 | 2200 | 3100 | Cc1ccc(/C=C/C(=O)O)c(OCCC2(C)CCc3c(C)c(O)c(C)c(C)c3O2)c1 (configuration not stated) |  |
| 4000 | 1800 | 39 | 1400 | 460 | O=C(O)CCCc1ccc(Cn2cccn2)cc1OCCc1ccc2ccccc2c1 |  |
| > 10000 | > 10000 | 99 | 2900 | 1200 | O=C(O)C#Cc1ccc(Cn2cccn2)cc1OCCc1ccc2ccccc2c1 |  |
| 2900 | 3300 | 12 | 670 | 73 | O=C(O)/C=C/c1ccc(Cn2cccn2)cc1OCCc1ccc2ccccc2c1 | IC50 (Cytochrome P450 1A2): > 30000 nM; IC50 (Cytochrome P450 2C9): 12800 nM; IC50 (Cytochrome P450 2C19): 30000 nM; IC50 (Cytochrome P450 2D6): > 30000 nM; IC50 (Cytochrome P450 3A4): > 30000 nM |
| > 10000 | 1300 | 210 | > 10000 | 540 | O=C(O)COCc1ccc(Cn2cccn2)cc1OCCc1ccc2ccccc2c1 |  |
|  |  |  |  |  | O=C([O-])/C=C/c1ccc(Cn2cccn2)cc1OCCc1ccc2ccccc2c1.[Na+] | Stability (Liver microsomes [6]): 100%; Stability (Liver microsomes [7]): 72%; Cmax [8]: 943 ng/mL; AUC(0-t) at 4 h [9]: 1360 ng·h/mL |
| > 10000 | > 10000 | 280 | > 10000 | 3000 | O=C(O)/C=C/c1ccc(Cn2ccnc2)cc1OCCCOc1ccccc1 |  |
| > 10000 | > 10000 | 16 | 2200 | 50 | O=C(O)/C=C/c1ccc(Cn2ccnc2)cc1OCCc1ccc2ccccc2c1 | IC50 (Cytochrome P450 1A2): < 1000 nM; IC50 (Cytochrome P450 2C9): < 1000 nM; IC50 (Cytochrome P450 2C19): < 1000 nM; IC50 (Cytochrome P450 2D6): 4400 nM; IC50 (Cytochrome P450 3A4): < 1000 nM |
| > 10000 | > 10000 | 220 | > 10000 | 3500 | O=C(O)/C=C/c1ccc(Cn2ccnc2)cc1OCCCCOc1ccccc1 |  |
| > 10000 | 1200 | 850 | > 10000 | 1500 | O=C(O)/C=C/c1ccc(OCc2ccccc2)cc1OCCc1ccc2ccccc2c1 |  |
| > 10000 | > 10000 | 260 | > 10000 | 2600 | O=C(O)COc1ccc(Cn2cccn2)cc1OCCc1ccc2ccccc2c1 |  |
| > 10000 | > 10000 | 130 | 2100 | 400 | O=C(O)/C=C/c1ccc(Cc2ccccc2)cc1OCCc1ccc2ccccc2c1 |  |
| 6400 | 5900 | 110 | 2300 | 580 | O=C(O)/C=C/c1ccc(CN2CCCC2=O)cc1OCCc1ccc2ccccc2c1 |  |
| 7100 | 2800 | 12 | 1100 | 22 | O=C(O)CCc1ccc(Cn2cccn2)cc1OCCc1ccc2ccccc2c1 | IC50 (Cytochrome P450 1A2): > 30000 nM; IC50 (Cytochrome P450 2C9): 30000 nM; IC50 (Cytochrome P450 2C19): > 30000 nM; IC50 (Cytochrome P450 2D6): > 30000 nM; IC50 (Cytochrome P450 3A4): > 30000 nM |
